# Molecular target: T1, Stearoyl-CoA desaturase (Homo sapiens, UniProt O00767)
# T1 sequence (O00767 whole entry): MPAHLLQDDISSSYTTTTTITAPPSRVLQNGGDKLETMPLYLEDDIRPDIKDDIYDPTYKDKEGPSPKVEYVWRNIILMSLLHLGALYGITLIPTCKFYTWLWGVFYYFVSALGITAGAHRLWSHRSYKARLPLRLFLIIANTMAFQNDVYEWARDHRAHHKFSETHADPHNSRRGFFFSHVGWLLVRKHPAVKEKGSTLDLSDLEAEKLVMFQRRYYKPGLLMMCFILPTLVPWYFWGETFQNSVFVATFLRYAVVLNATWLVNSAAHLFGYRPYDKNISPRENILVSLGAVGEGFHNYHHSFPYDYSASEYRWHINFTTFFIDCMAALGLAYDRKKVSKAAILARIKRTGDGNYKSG
# Test: Inhibition of recombinant human SCD1 expressed in baculovirus expression system assessed as reduction in [3H]H2O production using stearoyl [9,10-3H]CoA as substrate in presence of NADH incubated for 30 mins by scintillation counting method
# Outline: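 Desaturation of [9,10-3H]stearoyl-CoA measured as released [3H]H2O. Water was separated from charcoal-adsorbed substrate by filtration and counted by scintillation. Remaining activity = (compound − background)/(control − background). DMSO wells served as control and pre-stopped wells as background. IC50 was interpolated from the two points bracketing 50%.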
row,SMILES,IC50
1,O=C(Nc1nc(CO)c(C(=O)O)s1)c1ccc(CNc2ccccc2C(F)(F)F)cc1,22 nM
2,O=C(Nc1nc(CCO)cs1)c1ccc(CNc2ccccc2C(F)(F)F)cc1,4.2 nM
3,O=C(Nc1ncc(C(=O)O)s1)c1ccc(CNc2ccccc2C(F)(F)F)cc1,8.1 nM
4,O=C(Nc1nc(CO)cs1)c1ccc(CNc2ccccc2Cl)cc1,4.3 nM
5,O=C(O)CCc1csc(NC(=O)c2ccc(CNc3ccccc3C(F)(F)F)cc2)n1,6.3 nM
6,CC(C)CCc1ccccc1NCc1ccc(C(=O)Nc2nc(CC(=O)O)cs2)cc1,4.8 nM
7,Cc1csc(NC(=O)c2ccc(COc3ccccc3Cl)cc2)n1,150 nM
8,O=C(Nc1nc(CCO)cs1)c1ccc(CNc2ccccc2Cl)cc1,6.4 nM
9,Cc1ccccc1NCc1ccc(C(=O)Nc2nc(CC(=O)O)cs2)cc1,14 nM
10,O=C(Nc1nc(CO)cs1)c1ccc(CNc2ccccc2C(F)(F)F)s1,5.1 nM
11,Cc1csc(NC(=O)c2ccc(CNc3ccccc3C(F)(F)F)cc2)n1,4.1 nM
12,O=C(O)Cc1csc(NC(=O)c2ccc(CNc3ccccc3Cc3ccccc3)cc2)n1,5.5 nM
13,O=C(O)Cc1csc(NC(=O)c2ccc(CNc3ccccc3C(F)(F)F)cc2)n1,5.1 nM
14,O=C(O)Cc1csc(NC(=O)c2ccc(CNc3ccccc3Cl)cc2)n1,13 nM
15,CCCCc1ccccc1NCc1ccc(C(=O)Nc2nc(CCO)cs2)cc1,3 nM
16,O=C(O)CCCc1csc(NC(=O)c2ccc(CNc3ccccc3C(F)(F)F)cc2)n1,2700 nM
17,CCCc1ccccc1NCc1ccc(C(=O)Nc2nc(C)cs2)cc1,8.9 nM
18,Cc1csc(NC(=O)c2ccc(CNc3ccccc3C(=O)O)cc2)n1,3600 nM
19,CCCCCCc1ccccc1NCc1ccc(C(=O)Nc2nc(CC(=O)O)cs2)cc1,3 nM
20,CCCCCCCCc1ccccc1NCc1ccc(C(=O)Nc2nc(CC(=O)O)cs2)s1,17 nM
21,O=C(Nc1nc(CCO)cs1)c1ccc(CNc2ccccc2C(F)(F)F)s1,3.9 nM
22,O=C(O)Cc1csc(NC(=O)c2ccc(CNc3ccccc3C(F)(F)F)s2)n1,9 nM
23,Cc1csc(NC(=O)c2ccc(CNc3cccc(Cl)c3)cc2)n1,18 nM
24,O=C(Nc1ncc(CCO)s1)c1ccc(CNc2ccccc2C(F)(F)F)cc1,3.8 nM

row,SMILES,IC50
1,CC(C)CCc1ccccc1NCc1ccc(C(=O)Nc2nc(CC(=O)O)cs2)s1,6.7 nM
2,O=C(Nc1nc(CO)cs1)c1ccc(CNc2ccccc2C(F)(F)F)cc1,3.8 nM
3,CCCCCCc1ccccc1NCc1ccc(C(=O)Nc2nc(CC(=O)O)cs2)s1,4.8 nM
4,Cc1ccccc1NCc1ccc(C(=O)Nc2nc(C(=O)O)cs2)cc1,> 10000 nM
5,O=C(Nc1nc(CCCO)cs1)c1ccc(CNc2ccccc2C(F)(F)F)cc1,5.2 nM
6,CCCCc1ccccc1NCc1ccc(C(=O)Nc2nc(CO)cs2)cc1,3.2 nM
7,Cc1csc(NC(=O)c2ccc(CNc3ccccc3Cl)cc2)n1,9.2 nM
8,O=C(O)CCc1cnc(NC(=O)c2ccc(CNc3ccccc3C(F)(F)F)cc2)s1,570 nM
9,Cc1csc(NC(=O)N2CCC(CNc3ccccc3C(F)(F)F)CC2)n1,30 nM
10,CCCCc1ccccc1NCc1ccc(C(=O)Nc2nc(CC(=O)O)cs2)cc1,5.5 nM
11,CC(C)CCc1ccccc1NCc1ccc(C(=O)Nc2nc(CCO)cs2)cc1,5.3 nM
12,O=C(Nc1ncc(CO)s1)c1ccc(CNc2ccccc2C(F)(F)F)cc1,2.8 nM
13,Cc1csc(NC(=O)c2ccc(CNc3ccccc3C)nc2)n1,310 nM
14,CCCCCCCCc1ccccc1NCc1ccc(C(=O)Nc2nc(CC(=O)O)cs2)cc1,4.5 nM
15,Cc1csc(NC(=O)c2ccc(CNc3ccccc3)cc2)n1,95 nM
16,CCCCCCc1ccccc1NCc1ccc(C(=O)Nc2nc(CCO)cs2)s1,4.5 nM
17,Cc1csc(NC(=O)c2ccc(CNc3ccccc3C)cn2)n1,46 nM
18,O=C(O)Cc1cnc(NC(=O)c2ccc(CNc3ccccc3C(F)(F)F)cc2)s1,58 nM
19,O=C(O)Cc1csc(NC(=O)c2ccc(CNc3ccccc3-c3ccccc3)cc2)n1,8.7 nM
20,Cc1csc(NC(=O)c2ccc(CNc3ccc(Cl)cc3)cc2)n1,760 nM
21,O=C(Nc1ncc(CCCO)s1)c1ccc(CNc2ccccc2C(F)(F)F)cc1,260 nM
22,Cc1csc(NC(=O)c2ccc(CNc3ccccc3C(F)(F)F)s2)n1,9.7 nM
23,O=C(Nc1nc(CCCO)c(CCO)s1)c1ccc(CNc2ccccc2C(F)(F)F)cc1,31 nM
24,O=C(O)Cc1csc(NC(=O)c2ccc(CNc3ccccc3Cc3ccccc3)s2)n1,7.5 nM

# Test system: Mus musculus
# Test: Ex vivo inhibition of SCD1 in C57BL/6J mouse liver assessed as residual activity at 1 mg/kg, po treated for 6 hrs followed by incubation with [14C]stearoyl-CoA substrate for 10 mins by TLC assay relative to control
# Assay type: functional
# Outline: (§1)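 Male 6-week-old C57BL/6J mice dosed orally as a suspension in 0.5% methylcellulose. Liver or eyelid was taken 6 or 24 h later and homogenized in 100 mM Tris-HCl pH 7.4 with 0.25 M sucrose. S9 was obtained at 10,000 × g, 4 °C. S9 was incubated with [14C]stearoyl-CoA, NADH, MgCl2 and cytochrome b5 at room temperature, 10 min for liver and 30 min for eyelid. Lipids were saponified and run on AgNO3 TLC to quantify stearate and oleate. Result is % of vehicle control.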
row,SMILES,Activity
1,O=C(Nc1nc(CCO)cs1)c1ccc(CNc2ccccc2C(F)(F)F)cc1,33%
2,O=C(Nc1nc(CO)cs1)c1ccc(CNc2ccccc2Cl)cc1,12%
3,CC(C)CCc1ccccc1NCc1ccc(C(=O)Nc2nc(CC(=O)O)cs2)cc1,19%
4,O=C(Nc1nc(CCO)cs1)c1ccc(CNc2ccccc2Cl)cc1,29%
5,O=C(Nc1nc(CO)cs1)c1ccc(CNc2ccccc2C(F)(F)F)s1,9%
6,O=C(O)Cc1csc(NC(=O)c2ccc(CNc3ccccc3Cc3ccccc3)cc2)n1,18%
7,O=C(O)Cc1csc(NC(=O)c2ccc(CNc3ccccc3C(F)(F)F)cc2)n1,98%
8,O=C(O)Cc1csc(NC(=O)c2ccc(CNc3ccccc3Cl)cc2)n1,72%
9,CCCCc1ccccc1NCc1ccc(C(=O)Nc2nc(CCO)cs2)cc1,61%
10,CCCCCCc1ccccc1NCc1ccc(C(=O)Nc2nc(CC(=O)O)cs2)cc1,31%
11,CCCCCCCCc1ccccc1NCc1ccc(C(=O)Nc2nc(CC(=O)O)cs2)s1,7%
12,O=C(Nc1nc(CCO)cs1)c1ccc(CNc2ccccc2C(F)(F)F)s1,10%
13,O=C(O)Cc1csc(NC(=O)c2ccc(CNc3ccccc3C(F)(F)F)s2)n1,51%
14,CC(C)CCc1ccccc1NCc1ccc(C(=O)Nc2nc(CC(=O)O)cs2)s1,19%
15,O=C(Nc1nc(CO)cs1)c1ccc(CNc2ccccc2C(F)(F)F)cc1,20%
16,CCCCCCc1ccccc1NCc1ccc(C(=O)Nc2nc(CC(=O)O)cs2)s1,12%
17,O=C(Nc1nc(CCCO)cs1)c1ccc(CNc2ccccc2C(F)(F)F)cc1,64%
18,CCCCc1ccccc1NCc1ccc(C(=O)Nc2nc(CO)cs2)cc1,10%
19,CCCCc1ccccc1NCc1ccc(C(=O)Nc2nc(CC(=O)O)cs2)cc1,76%
20,CC(C)CCc1ccccc1NCc1ccc(C(=O)Nc2nc(CCO)cs2)cc1,26%
21,CCCCCCCCc1ccccc1NCc1ccc(C(=O)Nc2nc(CC(=O)O)cs2)cc1,15%
22,CCCCCCc1ccccc1NCc1ccc(C(=O)Nc2nc(CCO)cs2)s1,12%
23,O=C(O)Cc1csc(NC(=O)c2ccc(CNc3ccccc3-c3ccccc3)cc2)n1,74%
24,O=C(O)Cc1csc(NC(=O)c2ccc(CNc3ccccc3Cc3ccccc3)s2)n1,22%

# Test system: Mus musculus
# Test: Ex vivo inhibition of SCD1 in C57BL/6J mouse eyelid assessed as residual activity at 1 mg/kg, po treated for 6 hrs followed by incubation with [14C]stearoyl-CoA substrate for 30 mins by TLC assay relative to control
# Assay type: organism-based
# Outline: as §1
row,SMILES,Activity
1,O=C(Nc1nc(CCO)cs1)c1ccc(CNc2ccccc2C(F)(F)F)cc1,136%
2,O=C(Nc1nc(CO)cs1)c1ccc(CNc2ccccc2Cl)cc1,37%
3,CC(C)CCc1ccccc1NCc1ccc(C(=O)Nc2nc(CC(=O)O)cs2)cc1,68%
4,O=C(Nc1nc(CCO)cs1)c1ccc(CNc2ccccc2Cl)cc1,74%
5,O=C(Nc1nc(CO)cs1)c1ccc(CNc2ccccc2C(F)(F)F)s1,33%
6,O=C(O)Cc1csc(NC(=O)c2ccc(CNc3ccccc3Cc3ccccc3)cc2)n1,76%
7,O=C(O)Cc1csc(NC(=O)c2ccc(CNc3ccccc3C(F)(F)F)cc2)n1,107%
8,O=C(O)Cc1csc(NC(=O)c2ccc(CNc3ccccc3Cl)cc2)n1,132%
9,CCCCc1ccccc1NCc1ccc(C(=O)Nc2nc(CCO)cs2)cc1,94%
10,CCCCCCc1ccccc1NCc1ccc(C(=O)Nc2nc(CC(=O)O)cs2)cc1,119%
11,CCCCCCCCc1ccccc1NCc1ccc(C(=O)Nc2nc(CC(=O)O)cs2)s1,77%
12,O=C(Nc1nc(CCO)cs1)c1ccc(CNc2ccccc2C(F)(F)F)s1,171%
13,O=C(O)Cc1csc(NC(=O)c2ccc(CNc3ccccc3C(F)(F)F)s2)n1,124%
14,CC(C)CCc1ccccc1NCc1ccc(C(=O)Nc2nc(CC(=O)O)cs2)s1,160%
15,O=C(Nc1nc(CO)cs1)c1ccc(CNc2ccccc2C(F)(F)F)cc1,73%
16,CCCCCCc1ccccc1NCc1ccc(C(=O)Nc2nc(CC(=O)O)cs2)s1,88%
17,O=C(Nc1nc(CCCO)cs1)c1ccc(CNc2ccccc2C(F)(F)F)cc1,75%
18,CCCCc1ccccc1NCc1ccc(C(=O)Nc2nc(CO)cs2)cc1,29%
19,CCCCc1ccccc1NCc1ccc(C(=O)Nc2nc(CC(=O)O)cs2)cc1,74%
20,CC(C)CCc1ccccc1NCc1ccc(C(=O)Nc2nc(CCO)cs2)cc1,63%
21,CCCCCCCCc1ccccc1NCc1ccc(C(=O)Nc2nc(CC(=O)O)cs2)cc1,127%
22,CCCCCCc1ccccc1NCc1ccc(C(=O)Nc2nc(CCO)cs2)s1,104%
23,O=C(O)Cc1csc(NC(=O)c2ccc(CNc3ccccc3-c3ccccc3)cc2)n1,187%
24,O=C(O)Cc1csc(NC(=O)c2ccc(CNc3ccccc3Cc3ccccc3)s2)n1,128%

# Test system: Mus musculus
# Test: Ex vivo inhibition of SCD1 in C57BL/6J mouse liver assessed as residual activity at 10 mg/kg, po treated for 24 hrs followed by incubation with [14C]stearoyl-CoA substrate for 10 mins by TLC assay relative to control
# Assay type: functional
# Outline: as §1
row,SMILES,Activity
1,O=C(Nc1nc(CCO)cs1)c1ccc(CNc2ccccc2Cl)cc1,66%
2,O=C(O)Cc1csc(NC(=O)c2ccc(CNc3ccccc3Cc3ccccc3)cc2)n1,53%
3,CCCCCCCCc1ccccc1NCc1ccc(C(=O)Nc2nc(CC(=O)O)cs2)s1,11%
4,O=C(Nc1nc(CCO)cs1)c1ccc(CNc2ccccc2C(F)(F)F)s1,27%
5,CC(C)CCc1ccccc1NCc1ccc(C(=O)Nc2nc(CC(=O)O)cs2)s1,34%
6,O=C(Nc1nc(CO)cs1)c1ccc(CNc2ccccc2C(F)(F)F)cc1,53%
7,CCCCCCc1ccccc1NCc1ccc(C(=O)Nc2nc(CC(=O)O)cs2)s1,13%
8,CCCCCCCCc1ccccc1NCc1ccc(C(=O)Nc2nc(CC(=O)O)cs2)cc1,74%
9,CCCCCCc1ccccc1NCc1ccc(C(=O)Nc2nc(CCO)cs2)s1,12%
10,O=C(O)Cc1csc(NC(=O)c2ccc(CNc3ccccc3Cc3ccccc3)s2)n1,20%

# Test system: Mus musculus
# Test: Ex vivo inhibition of SCD1 in C57BL/6J mouse eyelid assessed as residual activity at 100 mg/kg, po treated for 24 hrs followed by incubation with [14C]stearoyl-CoA substrate for 30 mins by TLC assay relative to control
# Assay type: organism-based
# Outline: as §1
row,SMILES,Activity
1,O=C(Nc1nc(CCO)cs1)c1ccc(CNc2ccccc2Cl)cc1,35%
2,O=C(O)Cc1csc(NC(=O)c2ccc(CNc3ccccc3Cc3ccccc3)cc2)n1,100%
3,CCCCCCCCc1ccccc1NCc1ccc(C(=O)Nc2nc(CC(=O)O)cs2)s1,8%
4,O=C(Nc1nc(CCO)cs1)c1ccc(CNc2ccccc2C(F)(F)F)s1,8%
5,CC(C)CCc1ccccc1NCc1ccc(C(=O)Nc2nc(CC(=O)O)cs2)s1,84%
6,O=C(Nc1nc(CO)cs1)c1ccc(CNc2ccccc2C(F)(F)F)cc1,0%
7,CCCCCCc1ccccc1NCc1ccc(C(=O)Nc2nc(CC(=O)O)cs2)s1,52%
8,CCCCCCCCc1ccccc1NCc1ccc(C(=O)Nc2nc(CC(=O)O)cs2)cc1,71%
9,CCCCCCc1ccccc1NCc1ccc(C(=O)Nc2nc(CCO)cs2)s1,4%
10,O=C(O)Cc1csc(NC(=O)c2ccc(CNc3ccccc3Cc3ccccc3)s2)n1,76%

# From ChEMBL document CHEMBL4265954, “Discovery of potent liver-selective stearoyl-CoA desaturase-1 (SCD1) inhibitors, thiazole-4-acetic acid derivatives, for the treatment of diabetes, hepatic steatosis, and obesity” (Eur J Med Chem, 2018)
